Data set [1] has as its target T1, Neutrophil elastase (Homo sapiens, UniProt P08246).
T1 sequence (P08246 whole entry): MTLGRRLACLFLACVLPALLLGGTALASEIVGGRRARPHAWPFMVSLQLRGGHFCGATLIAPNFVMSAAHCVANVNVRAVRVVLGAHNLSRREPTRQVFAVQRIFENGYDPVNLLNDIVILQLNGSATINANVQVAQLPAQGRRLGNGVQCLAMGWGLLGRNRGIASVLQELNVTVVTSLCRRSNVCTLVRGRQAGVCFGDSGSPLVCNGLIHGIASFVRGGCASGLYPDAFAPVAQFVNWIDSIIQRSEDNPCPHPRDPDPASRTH
The data set can be described thus: Inhibition constant (steady state) against Human Leukocyte Elastase (HLE). In a few lines:
(§1)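 HLE from human sputum, active-site titrated with MeO-Suc-Ala-Ala-Pro-Val-CH2Cl; 1–3 nM active enzyme. […] Substrate and inhibitor concentrations varied to derive kon and Ki(ss).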

The nature of data set [2]: Chemical stability (T1/2 at pH 7.4). It counts as physicochemical. As to conditions: buffer.
The target of data set [3] is T2, Neutrophil elastase (Homo sapiens) (UniProt P08246).
T2 sequence (whole entry): T1 sequence (P08246 whole entry)
The data set can be described thus: Tested for the rate constant against Human Leukocyte Elastase (HLE) inactivation. In a few lines: as §1

Data set [4] addresses T2, Neutrophil elastase (Homo sapiens). The experiment in a line: Tested for inhibition of Human Leukocyte Elastase (HLE) in living polymorphonuclear leukocytes. It counts as cell-based. Set-up: scale not given: the % may be the effect or the level left. In a few lines: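 Human PMNs from citrated venous blood, 5 × 10^6 cells/mL, exposed to inhibitor (10 μg per mL, in DMSO) for 15 min at 37 °C, then washed three times. Stimulated with cytochalasin B for 5 min, then fMLP for 15 min. Supernatant elastase assayed with N-acetyl-Ala-Ala-Pro-Ala-7-(4-methyl)coumarylamide, 6 h at 25 °C, fluorescence read; DMSO-only controls.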

One may read the half-life as how long it takes for the measured level to halve.

Turning to `CO[C@H]1C(=O)N2C(C(=O)C(C)(C)C)=C(C)[C@@H](OC(=O)C(C)(C)C)S(=O)(=O)C12` (some centres not stated), in data set [1], the Ki ss was less than 2 nM. In data set [2], this compound gave a half-life of 54 h. For the compound `CC1=C(C(=O)c2ccccc2)N2C(=O)[C@H](Cl)C2S(=O)(=O)C1` (some centres not stated), the Ki ss in data set [1] was 130 nM. In data set [2], the half-life was 2.3 h.

Take `CO[C@H]1C(=O)N2C(C(=O)c3ccccc3)=C(CSc3nnnn3C)CS(=O)(=O)C12` (some centres not stated): the Ki ss in data set [1] was determined as 110 nM. The compound further showed a half-life in data set [2] of 17 h. Taken in the same sequence, the figures for `CO[C@H]1C(=O)N2C(C(=O)C(C)(C)C)=C(C)[C@@H](OC(C)=O)S(=O)(=O)C12` (some centres not stated) were 4 nM and 6.3 h. In the same order, the values of `CO[C@H]1C(=O)N2C(C(=O)C(C)(C)C)=C(C)[C@@H](Sc3nnnn3C)S(=O)(=O)C12` (some centres not stated) are 8 nM and 18 h. In turn, `CO[C@H]1C(=O)N2C(C(=O)C(C)(C)C)=C(C)[C@@H](S(=O)(=O)c3ccccc3)S(=O)(=O)C12` (some centres not stated) displayed a Ki ss in data set [1] of 20 nM. In addition, the half-life in data set [2] is 10 h. `CO[C@H]1C(=O)N2C(C(=O)C(C)(C)C)=C(CSc3nnnn3C)CS(=O)(=O)C12` (some centres not stated) had a Ki ss in data set [1] of 34 nM. Also, the half-life in data set [2] was 24 h. In the same order, the values of `CO[C@H]1C(=O)N2C(C(=O)C(C)(C)C)=C(CSc3ccccn3)CS(=O)(=O)C12` (some centres not stated) are 12 nM and 28 h. `COC(=O)C1=C(COC(C)=O)CS(=O)(=O)C2[C@@H](Cl)C(=O)N12` (some centres not stated) had a Ki ss in data set [1] of 12 nM. The half-life in data set [2] is 0.9 h. In data set [1], `CC(=O)OCC1=C(C(=O)C(C)(C)C)N2C(=O)[C@H](Cl)C2S(=O)(=O)C1` (some centres not stated) gave a Ki ss of 4 nM. This compound also gave a half-life in data set [2] of 3.9 h. In the same order, the values of `CO[C@H]1C(=O)N2C(C(=O)OC(C)(C)C)=C(CSc3nnnn3C)CS(=O)(=O)C12` (some centres not stated) are 13 nM and 3.8 h. Taken in the same sequence, the figures for `CC1=C(C(=O)C(C)(C)C)N2C(=O)[C@H](Cl)C2S(=O)(=O)[C@@H]1Sc1nnnn1C` (some centres not stated) were 300 nM and 3.2 h. As for `CC(=O)OCC1=C(C(=O)C(C)(C)C)N2C(=O)[C@H](Cl)C2S(=O)(=O)[C@@H]1Sc1nnnn1C` (some centres not stated), the Ki ss in data set [1] is given as 140 nM. For the same compound, the half-life in data set [2] is 1.8 h.

As for `CO[C@H]1C(=O)N2C(C(=O)C(C)(C)C)=C(COC(C)=O)CS(=O)(=O)C12` (some centres not stated), the Ki ss in data set [1] was 11 nM. Moreover, the half-life in data set [2] is 14 h. The compound `CO[C@H]1C(=O)N2C(C(=O)N3CCC[C@H]3C(=O)O)=C(COC(C)=O)CS(=O)(=O)C12` (some centres not stated) displayed a Ki ss in data set [1] of 200 nM. The same compound registered a k on in data set [3] of 1800 M⁻¹ s⁻¹. The compound also gave a half-life in data set [2] of 18 h. `CC(=O)OCC1=C(C(=O)c2ccccc2)N2C(=O)[C@H](Cl)C2S(=O)(=O)C1` (some centres not stated) gave a Ki ss in data set [1] of 12 nM. In data set [2], this compound showed a half-life of 1.5 h.

Consider `CO[C@H]1C(=O)N2C(C(=O)C(C)(C)C)=C(C)[C@@H](Sc3ccccn3)S(=O)(=O)C12` (some centres not stated), for which, in data set [1], the Ki ss was 10 nM. Also, the half-life in data set [2] is 24 h. `CO[C@H]1C(=O)N2C(C(=O)C(C)(C)C)=C(COC(C)=O)[C@@H](Sc3nnnn3C)S(=O)(=O)C12` (some centres not stated) had a Ki ss in data set [1] of 6 nM. In data set [2], this compound gave a half-life of 10 h. For the compound `CC(=O)CCC1=C(COC(C)=O)CS(=O)(=O)C2[C@@H](Cl)C(=O)N12` (some centres not stated), the half-life in data set [2] was 10 h. In the case of `CO[C@H]1C(=O)N2C(C(=O)C(C)(C)C)=C(C)[C@@H](Sc3nc(=O)c(=O)[nH]n3C)S(=O)(=O)C12` (some centres not stated), the Ki ss in data set [1] was determined as 26 nM. The same compound had a half-life in data set [2] of 21 h. Taken in the same sequence, the figures for `CO[C@H]1C(=O)N2C(C(=O)c3ccccc3)=C(C)[C@@H](Sc3nnnn3C)S(=O)(=O)C12` (some centres not stated) were 1400 nM and 200 h.

Regarding `CO[C@H]1C(=O)N2C(C(=O)C(C)(C)C)=C(C)[C@@H](Sc3nnc(C)s3)S(=O)(=O)C12` (some centres not stated), the Ki ss in data set [1] came to 12 nM. Also, the half-life in data set [2] was 27 h.

In the case of `CO[C@H]1C(=O)N2C(C(=O)N3CCCC3)=C(CSc3nc(=O)c(=O)[nH]n3C)CS(=O)(=O)C12` (some centres not stated), in data set [1], the Ki ss was determined as 75 nM. In addition, in data set [2], the half-life is 25 h.

The compound `CO[C@H]1C(=O)N2C(C(=O)OC(C)(C)C)=C(C)[C@@H](Sc3ccccn3)S(=O)(=O)C12` (some centres not stated) gave a Ki ss in data set [1] of 180 nM. The compound further had a half-life in data set [2] of 4.1 h. For `CCC(=O)C1=C(COC(C)=O)CS(=O)(=O)C2[C@@H](Cl)C(=O)N12` (some centres not stated), in data set [1], the Ki ss is recorded as 11 nM. This compound also had a half-life in data set [2] of 1.1 h. In the same order, the values of `CO[C@H]1C(=O)N2C(C(=O)C(C)(C)C)=C(COC(=O)c3ccccc3)[C@@H](OC(=O)c3ccccc3)S(=O)(=O)C12` (some centres not stated) are less than 2 nM and 1.2 h. In the same order, the values of `CO[C@H]1C(=O)N2C(C(=O)C(C)(C)C)=C(C)[C@@H](OC=O)S(=O)(=O)C12` (some centres not stated) are 600 nM and less than 0.5 h.

With `CO[C@H]1C(=O)N2C(C(=O)C(C)(C)C)=C(C)CS(=O)(=O)C12` (some centres not stated), in data set [1], the Ki ss turned out to be 1300 nM. Further, the half-life in data set [2] is 106 h. Taken in the same sequence, the figures for `CC(=O)OCC1=C(C(=O)Cc2ccccc2)N2C(=O)[C@H](Cl)C2S(=O)(=O)C1` (some centres not stated) were 100 nM and 0.2 h. The compound `CO[C@H]1C(=O)N2C(C(=O)C(C)(C)C)=C(C)[C@@H](OC(=O)c3ccc(CSc4nc(=O)c(=O)[nH]n4C)cc3)S(=O)(=O)C12` (some centres not stated) returned a Ki ss in data set [1] of 2 nM. The half-life in data set [2] was 7.5 h.

With `CO[C@H]1C(=O)N2C(C(=O)C(C)(C)C)=C(CSc3nnnn3C)[C@@H](Sc3nnnn3C)S(=O)(=O)C12` (some centres not stated), the Ki ss in data set [1] stood at 93 nM. For the same compound, the half-life in data set [2] was 31 h. Consider `CO[C@H]1C(=O)N2C(C(=O)SCC(NC(=O)OC(C)(C)C)C(=O)OC(c3ccccc3)c3ccccc3)=C(CSc3nnnn3C)CS(=O)(=O)[C@H]12` (some centres not stated), for which, in data set [4], the Activity was 8%. `CO[C@H]1C(=O)N2C(C(=O)C(C)(C)C)=C(CSc3nnnn3C)[C@@H](OC(=O)c3ccccc3)S(=O)(=O)C12` (some centres not stated) gave a Ki ss in data set [1] of less than 2 nM. In addition, in data set [2], the half-life is 0.7 h. As for `CO[C@H]1C(=O)N2C(C(=O)c3ccccc3)=C(CSc3nnnn3C)[C@@H](Sc3nnnn3C)S(=O)(=O)C12` (some centres not stated), the Ki ss in data set [1] was determined as 55 nM. Further, the half-life in data set [2] is 1400 h. Taken in the same sequence, the figures for `Cn1nnnc1SCC1=C(C(=O)C(C)(C)C)N2C(=O)[C@H](Cl)C2S(=O)(=O)C1` (some centres not stated) were 7 nM and 3 h. `COCC1=C(C(=O)C(C)(C)C)N2C(=O)[C@H](Cl)C2S(=O)(=O)C1` (some centres not stated) came in with a Ki ss in data set [1] of 170 nM. Also, the half-life in data set [2] is 6.9 h.

`CO[C@H]1C(=O)N2C(C(=O)C(C)(C)C)=C(CSc3nc(=O)c(=O)[nH]n3C)CS(=O)(=O)C12` (some centres not stated) came in with a Ki ss in data set [1] of 27 nM. In data set [2], this compound showed a half-life of 16 h. The compound `CO[C@H]1C(=O)N2C(C(=O)C(C)(C)C)=C(C)[C@@H](OC(=O)c3ccccc3)S(=O)(=O)C12` (some centres not stated) returned a Ki ss in data set [1] of less than 2 nM. The half-life in data set [2] was 24 h.

The compound `CO[C@H]1C(=O)N2C(C(=O)C(C)(C)C)=C(C)[C@@H](OC(=O)c3ccc4ccccc4c3)S(=O)(=O)C12` (some centres not stated) had a Ki ss in data set [1] of less than 2 nM. Also, in data set [2], the half-life was 33 h. For the compound `CO[C@H]1C(=O)N2C(C(=O)C(C)(C)C)=C(C)[C@@H](OC(=O)CCC(=O)c3ccccc3)S(=O)(=O)C12` (some centres not stated), in data set [1], the Ki ss is less than 2 nM. Further, in data set [2], the half-life is 13 h. In the same order, the values of `CO[C@H]1C(=O)N2C(C(=O)OC(C)(C)C)=C(CSc3ccccn3)CS(=O)(=O)C12` (some centres not stated) are 100 nM and 5.1 h.

In the case of `CC1=C(C(=O)C(C)(C)C)N2C(=O)[C@H](Cl)C2S(=O)(=O)C1` (some centres not stated), the Ki ss in data set [1] is recorded as 380 nM. Further, in data set [2], the half-life was 5.6 h. Taken in the same sequence, the figures for `CO[C@H]1C(=O)N2C(C(=O)c3ccccc3)=C(C)CS(=O)(=O)C12` (some centres not stated) were 2700 nM and 26 h. In the same order, the values of `CC1=C(C(=O)c2ccccc2)N2C(=O)[C@H](Cl)C2S(=O)(=O)[C@@H]1Sc1nnnn1C` (some centres not stated) are 270 nM and 4.1 h.
